# Test results published in ChEMBL document CHEMBL1152649, “Synthesis, cytotoxicity and human telomerase inhibition activities of a series of 1,2-heteroannelated anthraquinones and anthra[1,2-d]imidazole-6,11-dione homologues” (2009).
# How the values were obtained:
# [1] = Growth inhibition of human Hs 578T cells; format: functional
# In short: (§1)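 NCI 60 cancer cell line screen run per the Developmental Therapeutics Program protocol. Dose–response curves were plotted against log10 drug concentration for each cell line within its subpanel, and mean graph midpoint values were calculated.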
# BT-549 = assay: Growth inhibition of human BT549 cells; format: functional; in short: as §1
# SW-620 = assay: Antiproliferative activity against human SW620 cells assessed as cell growth at 10 uM; format: functional; details: read-out: Activity
# In short: (§2)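 NCI 60 cell line panel, single dose (10^-5 M), run per the Developmental Therapeutics Program protocol (one dose mean graph). Each result is the growth percentage of treated cells relative to untreated control cells.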
# MDA-MB-231 = assay: Antiproliferative activity against human MDA-MB-231 cells assessed as cell growth at 10 uM; format: functional; details: read-out: Activity
# In short: (§3)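 NCI 60 cell line panel, single-dose screen (10^-5 M) run by the developmental therapeutics program protocol. Results are given as growth percent of treated cells relative to untreated control cells for each line.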
# MDA-MB-435 [2] = assay: Antiproliferative activity against human MDA-MB-435 cells assessed as cell growth at 10 uM; format: functional; details: read-out: Activity; in short: as §3
# MDA-MB-468 = assay: Antiproliferative activity against human MDA-MB-468 cells assessed as cell growth at 10 uM; format: functional; details: read-out: Activity; in short: as §3
# OVCAR-4 = assay: Antiproliferative activity against human OVCAR4 cells assessed as cell growth at 10 uM; format: functional; details: read-out: Activity; in short: as §3
# MOLT-4 [3] = assay: Antiproliferative activity against human MOLT4 cells assessed as cell growth at 10 uM; format: functional; details: read-out: Activity; in short: as §3
# ACHN [4] = assay: Antiproliferative activity against human ACHN cells assessed as cell growth at 10 uM; format: functional; details: read-out: Activity; in short: as §3
# CAKI-1 [5] = assay: Antiproliferative activity against human Caki1 cells assessed as cell growth at 10 uM; format: functional; details: read-out: Activity; in short: as §3
# RXF 393 = assay: Antiproliferative activity against human RXF393 cells assessed as cell growth at 10 uM; format: functional; details: read-out: Activity; in short: as §3
# UO-31 = assay: Antiproliferative activity against human UO31 cells assessed as cell growth at 10 uM; format: functional; details: read-out: Activity; in short: as §2
# LOX IMVI = assay: Antiproliferative activity against human LOXIMVI cells assessed as cell growth at 10 uM; format: functional; details: read-out: Activity; in short: as §3
# UACC-62 = assay: Antiproliferative activity against human UACC62 cells assessed as cell growth at 10 uM; format: functional; details: read-out: Activity; in short: as §2
# SF-268 [6] = assay: Antiproliferative activity against human SF268 cells assessed as cell growth at 10 uM; format: functional; details: read-out: Activity; in short: as §3
# SF-539 = assay: Antiproliferative activity against human SF539 cells assessed as cell growth at 10 uM; format: functional; details: read-out: Activity; in short: as §3
# SNB-75 [7] = assay: Antiproliferative activity against human SNB75 cells assessed as cell growth at 10 uM; format: functional; details: read-out: Activity; in short: as §2
# K562 = assay: Growth inhibition of human K562 cells; format: functional; in short: as §1
# MOLT-4 [8] = assay: Growth inhibition of human MOLT4 cells; format: functional; in short: as §1
# NCI-H322M = assay: Growth inhibition of human NCI-H322M cells; format: functional; in short: as §1
# COLO 205 = assay: Growth inhibition of human COLO205 cells; format: functional; in short: as §1
# KM12 [9] = assay: Growth inhibition of human KM12 cells; format: functional; in short: as §1
# SF-268 [10] = assay: Growth inhibition of human SF268 cells; format: functional
# In short: (§4)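 Assayed in the NCI 60 human cancer cell line panel under the Developmental Therapeutics Program protocol. For each line, dose–response curves were plotted against log10 drug concentration. In the one-dose screen at 10^-5 M, growth was given as percent of untreated control cells, and mean graph midpoint values were averaged.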
# SNB-19 = assay: Growth inhibition of human SNB19 cells; format: functional; in short: as §4
# SNB-75 [11] = assay: Growth inhibition of human SNB75 cells; format: functional; in short: as §4
# MDA-MB-435 [12] = assay: Growth inhibition of human MDA-MB-435 cells; format: functional; in short: as §1
# SK-MEL-28 = assay: Growth inhibition of human SK-MEL-28 cells; format: functional; in short: as §4
# IGROV-1 = assay: Growth inhibition of human IGROV1 cells; format: functional; in short: as §1
# OVCAR-3 = assay: Growth inhibition of human OVCAR-3 cells; format: functional; in short: as §1
# OVCAR-8 = assay: Growth inhibition of human OVCAR8 cells; format: functional; in short: as §1
# NCI/ADR-RES = assay: Growth inhibition of human NCI/ADR-RES cells; format: functional; in short: as §1
# 786-0 = assay: Growth inhibition of human 786-0 cells; format: functional; in short: as §1
# A498 = assay: Growth inhibition of human A498 cells; format: functional; in short: as §1
# ACHN [13] = assay: Growth inhibition of human ACHN cells; format: functional; in short: as §1
# CAKI-1 [14] = assay: Growth inhibition of human Caki1 cells; format: functional; in short: as §1
# SN12C = assay: Growth inhibition of human SN12C cells; format: functional; in short: as §4
# TK-10 = assay: Growth inhibition of human TK10 cells; format: functional; in short: as §4
# MCF7 = assay: Growth inhibition of human MCF7 cells; format: functional; in short: as §1
# HCT-116 = assay: Antiproliferative activity against human HCT116 cells assessed as cell growth at 10 uM; format: functional; details: read-out: Activity; in short: as §3
# HCT-15 = assay: Antiproliferative activity against human HCT15 cells assessed as cell growth at 10 uM; format: functional; details: read-out: Activity; in short: as §3
# KM12 [15] = assay: Antiproliferative activity against human KM12 cells assessed as cell growth at 10 uM; format: functional; details: read-out: Activity; in short: as §3
# [16] = target: Telomerase reverse transcriptase (Homo sapiens) (UniProt O14746); assay: Inhibition of TERT in human H1299 cells assessed as residual transcriptional activity at 10 uM after 24 hrs by SEAP reporter gene assay; values are per cent of control
# [17] = read-out: LC50 (the source's name)
# Sequence of Telomerase reverse transcriptase (Homo sapiens) (O14746 whole entry): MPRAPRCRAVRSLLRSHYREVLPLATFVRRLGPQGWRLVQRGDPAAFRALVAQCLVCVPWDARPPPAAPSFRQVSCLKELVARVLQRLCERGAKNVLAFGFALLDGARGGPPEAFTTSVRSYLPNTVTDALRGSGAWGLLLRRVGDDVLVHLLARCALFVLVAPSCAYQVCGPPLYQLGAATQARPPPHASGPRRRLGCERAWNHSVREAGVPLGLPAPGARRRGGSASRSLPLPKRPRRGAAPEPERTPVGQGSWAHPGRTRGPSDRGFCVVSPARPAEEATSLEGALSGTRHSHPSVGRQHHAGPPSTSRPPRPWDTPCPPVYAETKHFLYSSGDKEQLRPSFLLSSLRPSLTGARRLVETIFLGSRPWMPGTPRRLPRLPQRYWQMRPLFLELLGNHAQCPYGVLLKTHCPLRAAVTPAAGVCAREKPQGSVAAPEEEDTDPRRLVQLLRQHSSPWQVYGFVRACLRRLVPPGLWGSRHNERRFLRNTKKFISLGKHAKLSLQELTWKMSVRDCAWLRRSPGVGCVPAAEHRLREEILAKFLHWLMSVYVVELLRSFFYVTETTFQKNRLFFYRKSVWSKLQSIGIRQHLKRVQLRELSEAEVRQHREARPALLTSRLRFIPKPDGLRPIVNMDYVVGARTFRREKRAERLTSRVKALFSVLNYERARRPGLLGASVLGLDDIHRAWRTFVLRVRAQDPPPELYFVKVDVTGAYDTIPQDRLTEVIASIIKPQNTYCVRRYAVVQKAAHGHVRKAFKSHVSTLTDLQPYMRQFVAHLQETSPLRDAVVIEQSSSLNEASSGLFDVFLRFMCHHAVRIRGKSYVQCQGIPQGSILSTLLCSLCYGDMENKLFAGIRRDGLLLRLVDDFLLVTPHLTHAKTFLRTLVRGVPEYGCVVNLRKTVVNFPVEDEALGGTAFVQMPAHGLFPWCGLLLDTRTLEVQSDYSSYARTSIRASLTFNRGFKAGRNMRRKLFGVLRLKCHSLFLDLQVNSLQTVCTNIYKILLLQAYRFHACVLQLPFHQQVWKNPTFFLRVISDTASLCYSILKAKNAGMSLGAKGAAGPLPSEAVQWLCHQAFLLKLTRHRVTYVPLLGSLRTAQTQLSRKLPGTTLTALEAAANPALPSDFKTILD
compound,measurement,setting,value
O=C1c2ccccc2C(=O)c2c1ccc1nsnc21,GI50,[1],1.41 µM
same,LC50,[1],56 µM
same,TGI,[1],5.02 µM
same,GI50,BT-549,1.63 µM
same,LC50,BT-549,6.01 µM
same,TGI,BT-549,3.13 µM
same,growth at 10 µM,SW-620,7.3%
same,growth at 10 µM,MDA-MB-231,-17.3%
same,growth at 10 µM,MDA-MB-435 [2],-87.9%
same,growth at 10 µM,MDA-MB-468,-73.2%
same,growth at 10 µM,OVCAR-4,-94.4%
same,growth at 10 µM,MOLT-4 [3],-40.1%
same,growth at 10 µM,ACHN [4],-94.3%
same,growth at 10 µM,CAKI-1 [5],1.97%
same,growth at 10 µM,RXF 393,20.1%
same,growth at 10 µM,UO-31,-79.3%
same,growth at 10 µM,LOX IMVI,-50.6%
same,growth at 10 µM,UACC-62,-82.3%
same,growth at 10 µM,SF-268 [6],16.3%
same,growth at 10 µM,SF-539,-47.1%
same,growth at 10 µM,SNB-75 [7],79%
same,GI50,K562,1.92 µM
same,LC50,K562,41.2 µM
same,TGI,K562,15.9 µM
same,GI50,MOLT-4 [8],0.49 µM
same,TGI,MOLT-4 [8],1.84 µM
same,CC50,MOLT-4 [8]; [17],4.71 µM
same,GI50,NCI-H322M,17.4 µM
same,TGI,NCI-H322M,47.8 µM
same,CC50,NCI-H322M; [17],> 100 µM
same,GI50,COLO 205,13.4 µM
same,TGI,COLO 205,28.9 µM
same,CC50,COLO 205; [17],62.4 µM
same,GI50,KM12 [9],1.96 µM
same,TGI,KM12 [9],5.54 µM
same,CC50,KM12 [9]; [17],59.7 µM
same,GI50,SF-268 [10],2.17 µM
same,TGI,SF-268 [10],5.77 µM
same,CC50,SF-268 [10]; [17],27.7 µM
same,GI50,SNB-19,2.28 µM
same,TGI,SNB-19,5.82 µM
same,CC50,SNB-19; [17],26 µM
same,GI50,SNB-75 [11],2.03 µM
same,TGI,SNB-75 [11],5.2 µM
same,CC50,SNB-75 [11]; [17],18.6 µM
same,GI50,MDA-MB-435 [12],1.91 µM
same,TGI,MDA-MB-435 [12],3.31 µM
same,CC50,MDA-MB-435 [12]; [17],5.76 µM
same,GI50,SK-MEL-28,1.85 µM
same,TGI,SK-MEL-28,3.38 µM
same,CC50,SK-MEL-28; [17],6.18 µM
same,GI50,IGROV-1,1.36 µM
same,TGI,IGROV-1,2.94 µM
same,CC50,IGROV-1; [17],6.35 µM
same,GI50,OVCAR-3,0.55 µM
same,TGI,OVCAR-3,2.46 µM
same,CC50,OVCAR-3; [17],11.1 µM
same,GI50,OVCAR-8,1.66 µM
same,TGI,OVCAR-8,4.68 µM
same,CC50,OVCAR-8; [17],59.8 µM
same,GI50,NCI/ADR-RES,1.86 µM
same,TGI,NCI/ADR-RES,12.6 µM
same,CC50,NCI/ADR-RES; [17],> 100 µM
same,GI50,786-0,6.17 µM
same,TGI,786-0,19.3 µM
same,CC50,786-0; [17],50.4 µM
same,GI50,A498,12.4 µM
same,TGI,A498,25.4 µM
same,CC50,A498; [17],52 µM
same,GI50,ACHN [13],1.46 µM
same,TGI,ACHN [13],2.77 µM
same,CC50,ACHN [13]; [17],5.27 µM
same,GI50,CAKI-1 [14],1.61 µM
same,TGI,CAKI-1 [14],2.96 µM
same,CC50,CAKI-1 [14]; [17],5.44 µM
same,GI50,SN12C,1.33 µM
same,TGI,SN12C,3.17 µM
same,CC50,SN12C; [17],7.56 µM
same,GI50,TK-10,2.85 µM
same,TGI,TK-10,10.9 µM
same,CC50,TK-10; [17],50.4 µM
same,GI50,MCF7,1.53 µM
same,TGI,MCF7,3.34 µM
same,CC50,MCF7; [17],7.29 µM
same,growth at 10 µM,HCT-116,-50%
same,growth at 10 µM,HCT-15,1.48%
same,growth at 10 µM,KM12 [15],98.6%
same,residual activity,[16],10%
